Measured values reported in ChEMBL document CHEMBL4316610, “Synthesis and Biological Studies of (+)-Liquiditerpenoic Acid A (Abietopinoic Acid) and Representative Analogues: SAR Studies” (J Nat Prod, 2019).
Calls of active or inactive are those of the source. The calls are words filed in the database; no cut-off is given here.

Assays:
NALM-6 [1] = test: Antiproliferative activity against human NALM6 cells after 72 hrs by CellTiter-Glo luminescent cell viability assay; assay type: functional, cell-based; conditions: NALM-6, 72 h
[2] = Antiproliferative activity against mouse leukemia cells overexpressing BCR/ABL after 72 hrs by CellTiter-Glo luminescent cell viability assay; assay type: functional, cell-based
T47D [3] = test: Antiproliferative activity against human T47D cells; assay type: functional
WiDr [4] = test: Antiproliferative activity against human WiDr cells; assay type: functional
A549 [5] = test: Antiproliferative activity against human A549 cells; assay type: functional
HBL-100 [6] = test: Antiproliferative activity against human HBL100 cells; assay type: functional
SW1573 [7] = test: Antiproliferative activity against human SW1573 cells; assay type: functional
HeLa [8] = test: Antiproliferative activity against human HeLa cells; assay type: functional
[9] = target: T1, GABA-A receptor; alpha-1/beta-2/gamma-2 (Homo sapiens) (UniProt P14867+P47870+P18507); test: Modulation of recombinant wild type GABAA receptor alpha1beta2gamma2S (unknown origin) expressed in Xenopus laevis oocytes assessed as increase in GABA-evoked chloride current at 10 uM at -70 mV holding potential by two-microelectrode voltage clamp assay relative to control; assay type: cell-based
Method in brief: (§1)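 Two-microelectrode voltage clamp at -70 mV on Xenopus laevis oocytes expressing α1β2γ2S GABA-A receptors. GABA EC5 (4-5 μM), set individually for each oocyte, applied for 20 s alone, then co-applied with compound at 10 or 100 μM. Potentiation of GABA-evoked current is reported. Dehydroabietic acid served as positive control. Mean ± SEM from at least three oocytes and two oocyte batches.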

[10] = Selectivity index, ratio of CC50 for mouse J774 cells to IC50 for Leishmania infantum MCAN/ES/96/BCN150 promastigotes; assay type: toxicity; conditions: read-out: Ratio CC50/IC50
Leishmania donovani = test: Antileishmanial activity against Leishmania donovani MHOM/IN/80/DD8 promastigotes after 48 hrs by resazurin dye-based fluorometric analysis; assay type: functional, organism-based
Method in brief: (§2)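 The IC50 is taken as the compound concentration giving a 50% reduction in parasites, reported with SD.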

Leishmania infantum = test: Antileishmanial activity against Leishmania infantum MCAN/ES/96/BCN150 promastigotes after 48 hrs by resazurin dye-based fluorometric analysis; assay type: functional, organism-based; method in brief: as §2
[11] = Selectivity index, ratio of CC50 for mouse J774 cells to IC50 for Leishmania guyanensis 141/93 promastigotes; assay type: toxicity; conditions: read-out: Ratio CC50/IC50
Leishmania guyanensis = test: Antileishmanial activity against Leishmania guyanensis 141/93 promastigotes after 48 hrs by resazurin dye-based fluorometric analysis; assay type: functional, organism-based; method in brief: as §2
Leishmania amazonensis = test: Antileishmanial activity against Leishmania amazonensis MHOM/Br/79/Mari promastigotes after 48 hrs by resazurin dye-based fluorometric analysis; assay type: functional, organism-based; method in brief: as §2
[12] = Cytotoxicity against mouse J774 cells assessed as reduction in cell viability after 48 hrs by resazurin dye-based fluorometric analysis
Method in brief: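 The CC50 is taken as the concentration giving a 50% reduction in cell viability of treated cultures compared with untreated cells.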

[13] = Selectivity index, ratio of CC50 for mouse J774 cells to IC50 for Leishmania amazonensis MHOM/Br/79/Mari promastigotes; assay type: toxicity; conditions: read-out: Ratio CC50/IC50
[14] = Selectivity index, ratio of CC50 for mouse J774 cells to IC50 for Leishmania donovani MHOM/IN/80/DD8 promastigotes; assay type: toxicity; conditions: read-out: Ratio CC50/IC50
[15] = target: T1, GABA-A receptor; alpha-1/beta-2/gamma-2 (Homo sapiens); test: Modulation of recombinant wild type GABAA receptor alpha1beta2gamma2S (unknown origin) expressed in Xenopus laevis oocytes assessed as increase in GABA-evoked chloride current at 100 uM at -70 mV holding potential by two-microelectrode voltage clamp assay relative to control; assay type: cell-based; method in brief: as §1
WiDr [16] = test: Antiproliferative activity against human WiDr cells after 48 hrs by SRB assay; assay type: functional
A549 [17] = test: Antiproliferative activity against human A549 cells after 48 hrs by SRB assay; assay type: functional; conditions: A549, 48 h
HBL-100 [18] = test: Antiproliferative activity against human HBL100 cells after 48 hrs by SRB assay; assay type: functional; conditions: HBL-100, 48 h
HeLa [19] = test: Antiproliferative activity against human HeLa cells after 48 hrs by SRB assay; assay type: functional
T47D [20] = test: Antiproliferative activity against human T47D cells after 48 hrs by SRB assay; assay type: functional
SW1573 [21] = test: Antiproliferative activity against human SW1573 cells after 48 hrs by SRB assay; assay type: functional; conditions: SW1573, 48 h
KOPN-8 [22] = test: Antiproliferative activity against human KOPN8 cells after 72 hrs by CellTiter-Glo luminescent cell viability assay; assay type: functional, cell-based; conditions: KOPN-8, 72 h
KOPN-8 [23] = test: Induction of apoptosis in human KOPN8 cells assessed as late apoptotic cells at 20 uM after 32 hrs by Annexin V-FITC/propidium iodide staining-based flow cytometric analysis relative to control; assay type: functional
SUP-B15 = test: Antiproliferative activity against human SUP-B15 cells after 72 hrs by CellTiter-Glo luminescent cell viability assay; assay type: functional, cell-based; conditions: SUP-B15, 72 h
UoC-B1 = test: Antiproliferative activity against human UOCB1 cells after 72 hrs by CellTiter-Glo luminescent cell viability assay; assay type: functional, cell-based; conditions: UoC-B1, 72 h
NALM-6 [24] = test: Cell cycle arrest in human NALM6 cells assessed as accumulation at G2/M phase at 10 uM after 24 hrs by propidium iodide staining-based flow cytometric analysis; assay type: functional
Method in brief: (§3)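 Phosphatidylserine exposure read by Annexin V-FITC/propidium iodide flow cytometry; DNA content by PI staining for cell-cycle distribution.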

BJ = test: Antiproliferative activity against human BJ cells after 72 hrs by CellTiter-Glo luminescent cell viability assay; assay type: ADME, cell-based
NALM-6 [25] = test: Cell cycle arrest in human NALM6 cells assessed as accumulation at G0/G1 phase at 10 uM after 24 hrs by propidium iodide staining-based flow cytometric analysis; assay type: functional; method in brief: as §3
NALM-6 [26] = test: Induction of apoptosis in human NALM6 cells at 10 uM after 24 hrs by Annexin V-FITC/propidium iodide staining-based flow cytometric analysis; assay type: functional, cell-based; method in brief: as §3
[27] = Leishmania donovani, MHOM/IN/80/DD8, 48 h, read-out: IC50
[28] = Leishmania donovani, MHOM/IN/80/DD8, 48 h, read-out: log(1/IC50) (converted)
[29] = Leishmania infantum, MCAN/ES/96/BCN150, 48 h, read-out: IC50
[30] = Leishmania guyanensis, 141/93, 48 h, read-out: IC50
[31] = Leishmania amazonensis, MHOM/Br/79/Mari, 48 h, read-out: IC50

Row | SMILES | Activity [9] [%] | selectivity ratio [10] | IC50 (Leishmania donovani; [27]) [µM] | IC50 (Leishmania donovani; [28]) [µM] | IC50 (Leishmania infantum; [29]) [µM] | selectivity ratio [11] | IC50 (Leishmania guyanensis; [30]) [µM] | IC50 (Leishmania amazonensis; [31]) [µM] | CC50 at 48 h [12] [µM] | selectivity ratio [13] | selectivity ratio [14] | Activity [15] [%] | other results
1 | CN[C@@H]1C[C@H]2O[C@@](C)([C@@H]1OC)n1c3ccccc3c3c4c(c5c6ccccc6n2c5c31)C(=O)NC4 [STAUROSPORINE] |  |  |  |  |  |  |  |  |  |  |  |  | EC50 (NALM-6 [1]): 1.4 µM; EC50 [2]: 0.35 µM
2 | COC(=O)[C@]1(C)CCC[C@]2(C)c3ccc(C(C)C)cc3CC[C@@H]12 [METHYL DEHYDROABIETATE] |  |  |  |  |  |  |  |  |  |  |  |  | GI50 (T47D [3]): 16 µM; GI50 (WiDr [4]): 10 µM; GI50 (A549 [5]): 15 µM; GI50 (HBL-100 [6]): 19 µM; GI50 (SW1573 [7]): 22 µM; GI50 (HeLa [8]): 15 µM
3 | CC(C)c1cc2c(cc1O)[C@@]1(C)CCC[C@@](C)(C(=O)O)[C@@H]1CC2 | 8.9 | 2 | 58.1 | 58.1 | 43.6 | 1.2 | 71.4 | 54.1 | 85.8 | 1.6 | 1.5 | 12.1 | 
4 | COc1cc([C@@H]2c3cc4c(cc3[C@@H](O[C@@H]3O[C@@H]5CO[C@@H](C)O[C@H]5[C@H](O)[C@H]3O)[C@H]3COC(=O)[C@H]23)OCO4)cc(OC)c1O [ETOPOSIDE] |  |  |  |  |  |  |  |  |  |  |  |  | GI50 (WiDr [16]): 23 µM; GI50 (A549 [17]): 1.5 µM; GI50 (HBL-100 [18]): 1.4 µM; GI50 (HeLa [19]): 3.3 µM; GI50 (T47D [20]): 22 µM; GI50 (SW1573 [21]): 15 µM
5 | CC(C)c1cc2c(cc1O)[C@@]1(C)CCC[C@@](C)(CO)[C@@H]1CC2=O | 4.5 | 1.5 | 19.7 | 19.7 | 9.7 | 0.9 | 16.5 | 10.2 | 14.4 | 1.4 | 0.7 | -30.3 | 
6 | CCCCCCCCCCCCCCCCOP(=O)([O-])OCC[N+](C)(C)C [MILTEFOSINE] |  | 40.1 |  |  |  | 7.5 |  |  |  | 2.9 | 909 |  | 
7 | COC(=O)[C@]1(C)CCC[C@]2(C)c3cc(OC(C)=O)c(C(C)C)cc3CC[C@@H]12 | 5.1 | 20.4 | 8.1 | 8.12 | 1.3 | 4.8 | 5.5 | 3.2 | 26.5 | 8.2 | 3.3 | 26.3 | GI50 (WiDr [16]): 16 µM; EC50 (KOPN-8 [22]): 21 µM; EC50 (NALM-6 [1]): 8.8 µM; GI50 (A549 [17]): 11 µM; GI50 (HBL-100 [18]): 15 µM; EC50 [2]: 14.3 µM; Activity (KOPN-8 [23]): >85%; GI50 (HeLa [19]): 4.4 µM; EC50 (SUP-B15): 20.2 µM; EC50 (UoC-B1): > 40 µM; GI50 (T47D [20]): 14 µM; GI50 (SW1573 [21]): 12 µM; Activity (NALM-6 [24]): Active; EC50 (BJ): Non-Toxic; Activity (NALM-6 [25]): Active; Activity (NALM-6 [26]): inactive
8 | COC(=O)[C@]1(C)CCC[C@]2(C)c3cc(O)c(C(C)C)cc3C(=O)C[C@@H]12 | 37.4 |  |  |  |  |  |  |  | 154 |  |  | 242 | 
9 | CC(C)c1cc2c(cc1O)[C@@]1(C)CCC[C@@](C)(CO)[C@@H]1CC2 [18-HYDROXYFERRUGINOL] | 29.3 | 33.4 | 13.9 | 13.9 | 0.7 | 1.9 | 12.5 | 7.7 | 23.4 | 3 | 1.7 | 154 | 
10 | CC(C)c1cc2c(cc1O)[C@@]1(C)CCC[C@@](C)(C(=O)O)[C@@H]1CC2=O | -2 |  |  |  |  |  |  |  | 219 |  |  | -21.1 | IC50 (Leishmania donovani): Not Active; IC50 (Leishmania infantum): Not Active; IC50 (Leishmania guyanensis): Not Active; IC50 (Leishmania amazonensis): Not Active
11 | COC(=O)[C@]1(C)CCC[C@]2(C)c3cc(O)c(C(C)C)cc3CC[C@@H]12 | 23.7 | 6.8 | 9.21 | 9.21 | 5 | 5.8 | 5.9 | 3.9 | 34.2 | 8.7 | 3.7 | 378 | GI50 (WiDr [16]): 23 µM; GI50 (A549 [17]): 9.4 µM; GI50 (HBL-100 [18]): 9.7 µM; GI50 (HeLa [19]): 5.8 µM; GI50 (T47D [20]): 19 µM; GI50 (SW1573 [21]): 11 µM
